# From ChEMBL document CHEMBL3259528, “Exploring 5-nitrofuran derivatives against nosocomial pathogens: synthesis, antimicrobial activity and chemometric analysis” (2014)
# Activity calls are given as the source filed them. The rule behind the calls is not given here.
# What was measured:
# Staphylococcus aureus [1] = experiment: Antimicrobial activity against Staphylococcus aureus ATCC 29213 after 18 hrs by modified broth microdilution method; format: functional
# In short: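 PGI90, the concentration giving 90% growth inhibition, fitted with an exponential growth curve from at least seven concentrations of the MIC assay. Inhibition % = [(Ac − Ap)/Ac] × 100 from A620 of drug-free control versus drug-treated culture. Checked by a modified broth microdilution (Phase 2).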
# Staphylococcus aureus [2] = experiment: Antimicrobial activity against Staphylococcus aureus ATCC 29213 after 24 to 48 hrs by two-fold broth microdilution method; format: functional
# Enterobacter cloacae = experiment: Antimicrobial activity against Enterobacter cloacae ATCC 23355 at 128 uM after 24 to 48 hrs by two-fold broth microdilution method; format: functional, organism-based
# In short: (§1)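 Antibacterial microdilution in CAMH, inoculum 0.5 McFarland diluted in saline/CAMH, 35 °C for 18 h, with further reads at 24 and 48 h. Activity is scored at the maximum tested concentration, 128 µM. Triplicate.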
# Serratia marcescens [3] = experiment: Antimicrobial activity against Serratia marcescens ATCC 14576 after 24 to 48 hrs by two-fold broth microdilution method; format: functional
# Enterococcus faecalis = experiment: Antimicrobial activity against Enterococcus faecalis ATCC 29212 after 24 to 48 hrs by two-fold broth microdilution method; format: functional
# Escherichia coli [4] = experiment: Antimicrobial activity against Escherichia coli ATCC 25922 after 24 to 48 hrs by two-fold broth microdilution method; format: functional
# Klebsiella pneumoniae = experiment: Antimicrobial activity against Klebsiella pneumoniae ATCC 700603 at 128 uM after 24 to 48 hrs by two-fold broth microdilution method; format: functional, organism-based; in short: as §1
# Candida albicans [5] = experiment: Antimicrobial activity against Candida albicans ATCC 537Y after 48 hrs by two-fold broth microdilution method; format: functional
# In short: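 Two-fold serial dilutions in RPMI 1640 per CLSI M27-A2. Stocks in DMSO/RPMI 1:20 v/v. Test range 1.0–64 µM. Inoculum set to 0.5 McFarland, then diluted in saline and RPMI 1640. Plates held at 35 °C for 48 h. MIC is the lowest concentration giving prominent growth reduction. Run in triplicate.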
# Serratia marcescens [6] = experiment: Antimicrobial activity against Serratia marcescens ATCC 14576 at 128 uM after 24 to 48 hrs by two-fold broth microdilution method; format: functional, organism-based; in short: as §1
# Escherichia coli [7] = experiment: Antimicrobial activity against Escherichia coli ATCC 25922 at 128 uM after 24 to 48 hrs by two-fold broth microdilution method; format: functional, organism-based; in short: as §1
# Candida albicans [8] = experiment: Antimicrobial activity against Candida albicans ATCC 537Y at 64 uM after 48 hrs by two-fold broth microdilution method; format: functional, organism-based
# In short: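 Single top concentration of the antifungal microdilution: RPMI 1640, inoculum 0.5 McFarland diluted in saline/RPMI, 35 °C for 48 h. Activity is judged at the highest tested level, 64 µM. Run in triplicate.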
Compound,log(1/MIC>90) (Staphylococcus aureus [1]),MIC (Staphylococcus aureus [2]),MIC90 (Staphylococcus aureus [2]),Activity (Enterobacter cloacae),MIC (Serratia marcescens [3]),MIC90 (Serratia marcescens [3]),MIC (Enterococcus faecalis),MIC90 (Enterococcus faecalis),MIC (Escherichia coli [4]),MIC90 (Escherichia coli [4]),Activity (Klebsiella pneumoniae),MIC (Candida albicans [5]),MIC90 (Candida albicans [5]),Activity (Serratia marcescens [6]),Activity (Escherichia coli [7]),Activity (Candida albicans [8])
O=C(N/N=C/c1ccc([N+](=O)[O-])o1)c1ccc(F)cc1,5.18,2 µM,6.64 µM,inactive,64 µM,104 µM,64 µM,71.2 µM,32 µM,44.1 µM,inactive,32 µM,57 µM,,,
Cc1cc(NS(=O)(=O)c2ccc(N)cc2)no1 [SULFAMETHOXAZOLE],,,,,,,,,16 µM,,,,,inactive,,
COc1ccc(C(=O)N/N=C/c2ccc([N+](=O)[O-])o2)cc1,5.39,4 µM,4.11 µM,inactive,,,8 µM,14.6 µM,32 µM,84 µM,inactive,32 µM,54.6 µM,inactive,,
Cc1ccc(C(=O)N/N=C/c2ccc([N+](=O)[O-])o2)cc1,4.97,8 µM,9.42 µM,inactive,,,8 µM,14.2 µM,,,inactive,32 µM,58.3 µM,inactive,inactive,
CCc1ccc(C(=O)N/N=C/c2ccc([N+](=O)[O-])o2)cc1,5.43,4 µM,3.68 µM,inactive,,,64 µM,69.1 µM,64 µM,110 µM,inactive,32 µM,54 µM,inactive,,
O=C(N/N=C/c1ccc([N+](=O)[O-])o1)c1ccc(Cl)cc1,5.26,4 µM,5.52 µM,inactive,,,32 µM,40.7 µM,64 µM,102 µM,inactive,32 µM,53 µM,inactive,,
O=C(N/N=C/c1ccc([N+](=O)[O-])o1)c1ccccc1,5.28,4 µM,5.27 µM,inactive,,,32 µM,58.8 µM,16 µM,30.4 µM,inactive,32 µM,60.3 µM,inactive,,
CCOc1ccc(C(=O)N/N=C/c2ccc([N+](=O)[O-])o2)cc1,5.43,2 µM,3.7 µM,inactive,,,32 µM,34.9 µM,,,inactive,,,inactive,inactive,inactive
COc1ccc(C2=NN(C(C)=O)C(c3ccc([N+](=O)[O-])o3)O2)cc1 (stereo not drawn),4.96,8 µM,10.9 µM,inactive,,,,,,,inactive,,,inactive,inactive,inactive
CCCCOc1ccc(C(=O)N/N=C/c2ccc([N+](=O)[O-])o2)cc1,5.38,2 µM,4.14 µM,inactive,,,16 µM,24.1 µM,,,inactive,,,inactive,inactive,inactive
O=C(N/N=C/c1ccc([N+](=O)[O-])o1)c1ccc(C(F)(F)F)cc1,5.36,4 µM,4.34 µM,inactive,,,32 µM,60.9 µM,64 µM,92.2 µM,inactive,32 µM,47.8 µM,inactive,,
CCc1ccc(C2=NN(C(C)=O)C(c3ccc([N+](=O)[O-])o3)O2)cc1 (stereo not drawn),4.99,8 µM,10.2 µM,inactive,,,,,,,inactive,32 µM,48.2 µM,inactive,inactive,
